System: MS2 coat protein
Assay: apparent Kd, MS2 coat protein; higher = weaker binding; RNA-MaP array; FMN 200 µM where present
Outline: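 On Illumina sequencing-chip clusters, designs were transcribed by stalled E. coli RNA polymerase and titrated with SNAP-549-labelled MS2 coat protein (0.7 or 1.5 nM, doubling to 3 µM), without and then with constant ligand, in 100 mM Tris-HCl pH 7.5, 80 mM KCl, 4 mM MgCl2, BSA, DTT, yeast tRNA and Tween-20. Apparent Kd is the median of filtered per-cluster curve fits to green signal normalised to red-channel RNA signal and control-cluster median Fmax.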

[1] = designed as: OFF switch for flavin mononucleotide, no ligand
[2] = ligand present: flavin mononucleotide, designed as: OFF switch for flavin mononucleotide
[3] = designed as: ON switch for flavin mononucleotide, no ligand
[4] = ligand present: flavin mononucleotide, designed as: ON switch for flavin mononucleotide

| Sequence | apparent Kd [1] | apparent Kd [2] | apparent Kd [3] | apparent Kd [4] |
| --- | --- | --- | --- | --- |
| AAUAUAGAGCUGGUCUCAAAAUAAACAUGAGGAUCACCCAUGUAGGAUAUCAGCACGAUAAGUGCUGAGAAGGACAUCCAGCUC | 16.3 nM | 18.4 nM |  |  |
| UCAUUGUCAGGAUAUCUUAAUAACGGUUCACUGUUUUAUUUGGAGAAGGGACAUGAGGAUCACCCAUGUUCCUG | 18.3 nM | 20.8 nM |  |  |
| GCGAAUAACGAGGAUAUCGUAUCGGAAACGAUACGAGAAGGUGUAACAUGAGGAUCACCCAUGUUCCUCAACGC | 37.5 nM | 36.4 nM |  |  |
| UGUAACCGAGGAUAUACAUGAGGAUCACCCAUGUAAUGUAGUAUAGUGUAUGUGAGGUGUAGAAGGUGGGAUGU | 75.6 nM | 71.6 nM |  |  |
| GGAUGACAAAGUCAUCCAAAUCGAACAUGAGGAUCACCCAUGUAGGAUAUGCUACUCAAAGAGUAGCAGAAGGACAUGUGCUUU | 37.1 nM | 196 nM |  |  |
| GUGCUUGUCGAAGGAUAUGGUUACAUGAGGAUCACCCAUGUUAUGCUUGGUUACUUGUUUAGUUUCCAGAAGGUCGAUUAGUUG | 53.4 nM | 163 nM |  |  |
| CGUGCGUAUGUGAGGAUAUGCUGGUCCUUGGCUCGGCAGAAGGCACAUGAGGAUCACCCAUGUGGUGUCGUACA | 78.2 nM | 156 nM |  |  |
| UCCUUGGUACAGAAGGACCGAGCUCAGUAGCAGGUAGGAUAUGUACAUGAGGAUCACCCAUGUCAGCGGUAAUUACCAGUUUUC | 57.5 nM | 24.2 nM |  |  |
| AUCAGCUCGUCAGGAUAUACGUCACUGCGUCAGCAGCGUGGUAAGAUCACAUGAGGAUCACCCAUGUAGAAGGGACGAGCUGAU | 25.7 nM | 336 nM |  |  |
| ACAUGAGGAUGAGGAUAUUCAUACAUGAGGAUAGAAGAAGGCAUACAUGAGGAUCACCCAUGUAUACACAUGAGGAUCCCUUAU | 81.1 nM | 156 nM |  |  |
| GCUCCGCACUAGAAGGGUGACAUGAGGAUCACCCAUGUGCACUUCCGCUCUUAGCGGAAAGUGCCACAGGAUAUAGUGUGGAGU |  |  | 31.8 nM | 113 nM |
| AAGUGUGGAUGAGGAUAUCAGCUGUAACUGACGUCGACAUGAGGAUCACCCAUGUUGCUAAAGGGUGAGAAGGCAUUUGCGCAA |  |  | 481 nM | 53.8 nM |
| GUCAGCUCGUGAGGAUAUACAACACUACUUCGGCAGUGUAUUAAGAUCACAUGAGGAUCACCCAUGUAGAAGGCACGAGCUGAU | 14 nM | 228 nM |  |  |
| AGCUACGUUUCGUAGCAGUGUCAUCGAGAAGGCCCUUACAUGACAACAUGAGGAUCACCCAUGUGGGAGGAUAUCGAUGAUACA |  |  | 11.4 nM | 8.98 nM |
| UAAUAAAACGAUCGGCGGUCCAUACAUGAGGAUCACCCAUGUAGAAGGGACUCUACAAAGUAGAGUCAGGAUAUACAAGAUCGA | 8.19 nM | 108 nM |  |  |
| GUGCGGUAGGAGAAGGACGGAGGCUUCUUUUCAUACAUGAGGAUCACCCAUGUAGGAUAUCCUACCUCACGCGGCCUACUACUG | 8.36 nM | 7.7 nM |  |  |
| CCUUUGCUAUAUACAUGAGGAUCACCCAUGUCCACUGACAGACAGGAUAUCCUUAGAAACUAGCAGGAGAAGGGUCAGUCAUAC |  |  | 263 nM | 328 nM |
| GUCGGAAACGACAAAAGUAGCAUAGGAGAAGGCAUGUCAUAAGACAUGAGGAUCACCCAUGUCCGUGAGGAUAUCCUAUGCUAC |  |  | 8.14 nM | 6.15 nM |
| AAUAAACUCACAGGAUAUAGCAGAGGUCGCGUGUACUUACAGGCGACGAUGCUAGAAGGGUGACCACAUGAGGAUCACCCAUGU |  |  | 961 nM | 153 nM |
| GGAUAGGACAGAGGAUAUACGUGCUAGAGAUACUAGCAAAAUUUCCUCACAUGAGGAUCACCCAUGUAGAAGGCUGUCCUUUCG | 17.9 nM | 473 nM |  |  |
| UUAGCAUACCGAGGAUAUUCAUAUAAUAAAUAAACAUGAGGAUCACCCAUGUGGCGAAAGCCUAGGGAGAAGGCGGAAUGCUUU |  |  | 177 nM | 28.1 nM |
| GCGCGAAGGUAGGAUAUCCAGGGAUCUUCCCGCGGAGAAGGACCCACAUGAGGAUCACCCAUGUGGUGAUCCUG | 16.1 nM | 17.4 nM |  |  |
| AGCGUGUAAGGAUAUACGUCGGAUAGCGAAUGCUGUCCCUAGUAGAAGGUACAUGAGGAUCACCCAUGUGUCCA | 23.3 nM | 70.1 nM |  |  |
| CUAUGAGCGAUAGGAUAUACUGAGAUUGAGUGGGUAGAAGGAUCGAUCGUGUAGAAGACAUGAGGAUCACCCAUGUUACGGGCC |  |  | 115 nM | 147 nM |

| Sequence | apparent Kd [1] | apparent Kd [2] | apparent Kd [3] | apparent Kd [4] |
| --- | --- | --- | --- | --- |
| UCGUAUACACAAGGAUAUCGAUGGCUUGUAGAUGCUACAUGAGGAUCACCCAUGUUUUUAUAUUGUGAGAAGGUGUAGUGUCGU |  |  | 141 nM | 221 nM |
| UGGAUGGUAUGAGGAUAUGCGCGCGAAACGCGCGCAGAAGGCGUGUCAAUAGACAUGAGGAUCACCCAUGUACUAUCCAUCCAA |  |  | 85.2 nM | 9.82 nM |
| GGGUACAUCGGAGGAUAUCAUGCAAAUACAUGAGGAUCACCCAUGUCGAUGGAGACAUCGGAGAUUGAGAAGGCCGAUGUACCG |  |  | 21.9 nM | 5.5 nM |
| CAACGUGGAGGAUAUUAGCGAGACAACAUGAGGAUCACCCAUGUGGUACUCAUCUCCUCCUGAGAAGGCUACGCCC | 11.8 nM | 12.3 nM |  |  |
| AAGCGAAAGCUAAAAUAUCUAUCAGAGGAUAUUUAUGAUACAUGAGGAUCACCCAUGUAGCGCUGGGAGAAGGCUGAUAGAUAA |  |  | 6.44 nM | 4.98 nM |
| GGAUGACAAAGUCAUCCAAAUCGAACAUGAGGAUCACCCAUGUAGGAUAUGCAACUCAAAGAGUUGCAGAAGGACAUGUGCUUU | 40.9 nM | 172 nM |  |  |
| AUCGUGAGUAAGGAUAUCACGCGACCCUUUCGGUGAGAAGGUGCCACAUGAGGAUCACCCAUGUGGGUCGUCGC | 15.6 nM | 15.9 nM |  |  |
| GGAUAGGACAGAGGAUAUACAGAUAGGAUCUACUAUCAAACAGUCCUAACAUGAGGAUCACCCAUGUAGAAGGCUGUCCUAUCG | 21.7 nM | 80.3 nM |  |  |
| GCAGCGCUUGACAUGAGGAUCACCCAUGUUAGAUUGUUAUGUCAGGAUAUAGUCUAGAAACUAGACUAGAAGGGAUAUGCUGCU |  |  | 290 nM | 34.1 nM |
| CGGUGACGUGUAGGAUAUGGAGGUGGGUUUUGGCCAGAAGGACAUGAGGAUCACCCAUGUGGUAGAGGGUUGGCGGCGGCCCGU | 15 nM | 14.7 nM |  |  |
| GGAGGAGGUGUAGGAUAUAUAGAGGAGGGAGGGAUAGAAGGACAUGAGGAUCACCCAUGUGAGGAGGAGGAGGGAGGGAGGAGG | 13.4 nM | 11.9 nM |  |  |
| UUGGACGUCGUUGGAUAUGUAGGAUAUUCCUACAUGAGGAUCACCCAUGUUGACAUGGAAGAAGGACAGAAGGACGAUGUCCAU |  |  | 196 nM | 6.05 nM |
| AUCUCACAUGAGGAUCACCCAUGUUAGGAUAUUGUUUCUUGAUGAUUACAUCAAGCGAUAAGAAGGGACAGACU | 25.6 nM | 27.4 nM |  |  |
| GAGAAGGGAGGAUAUGCUGCUCGUCACUUGCGUGAUGAGUAGCAGAAGGCACAUGAGGAUCACCCAUGUAAAGG | 84.2 nM | 29.4 nM |  |  |
| AAUAUAAGAGCUGGACUCAAAAGAACAUGAGGAUCACCCAUGUAGGAUAUCAGCACGAUAAGUGCUGAGAAGGACAACCAGCUC | 14.4 nM | 15.2 nM |  |  |
| CGAAUGUAGACAGGAUAUCCUGGACAUGAGGAUCACCCAUGUGCAUAAAAUGGAGAAGGGUCACGGAGGCCCUGUGGGCAGGGU |  |  | 44.4 nM | 9.21 nM |
| UAGGGCGAGUUAUGUACAAGAUACAUGAGGAUCACCCAUGUGUAGGAUAUGACCCUCAUCGCUGGUCAGAAGGGCACGAGAAUC | 234 nM | 314 nM |  |  |
| AAAAUCUAUUGAGGAUAUUCAAACACUACAUACGGAGAAGGCAAACAAUCAUGAGGACAUGAGGAUCACCCAUGUUGUGACCAU |  |  | 25.5 nM | 19.4 nM |
| CGCUACUACCAGAAGGACAUGAGGAUCACCCAUGUAGGAUAUGGGUUACACGUUCCUGUGUUUUGUUACUACGCUACGUAUGCG |  |  | 621 nM | 29 nM |
| UCAACCGGCGCCGGUUAAACAUGAGGAUCACCCAUGUACUCCAGAAGGCCGCCCAAGAACGGAGUGGAGGAUAUGGAGGUUCUC |  |  | 45.1 nM | 28.7 nM |
| GAGAGGUCAGGAUAUACGGAGAGAGGGAGUUGGUGAGGGUAACAUGAGGAUCACCCAUGUAGAAGGGACUAAGG | 27.6 nM | 30.1 nM |  |  |
| ACUGGUCGAGGAUAUACGUGACGUGCUUCGGCACGAGGUCUACAUGAGGAUCACCCAUGUAGAAGGCGACCAGU | 17 nM | 53.9 nM |  |  |
| AAUUAUAUGUAGAAGGUACUAACAUAUGUGUUGUAAGGAUAUACCAAAUUAUUAGUUAUCAAGUUACAUGAGGAUCACCCAUGU |  |  | 12.3 nM | 7.36 nM |
| UAUUAGUUAGGAUAUACAUGAGGAUCACCCAUGUCACGGGUCCACUUGUCCUAUGCGUGUAGAAGGAGCGACCC | 19.5 nM | 20.8 nM |  |  |
